Among the data in ChEMBL document CHEMBL1126902, “Synthesis, chemical reactivity, and antitumor evaluation of congeners of carmethizole hydrochloride, an experimental "acylated vinylogous carbinolamine" tumor inhibitor” (J Med Chem, 1993) are ILS, KE and IC50 values, retold here.

Assay [1] is described as follows: Percent increase in life span of dying mice tested in vivo at 53 mg/kg against ip implanted LOX amelanotic melanoma in mice (60-day survivors). The assay is classed as functional. Particulars: Mus musculus, 1440 h, route intraperitoneal. The method in brief: (§1)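 Female CD2F1 mice implanted ip with ascitic fluid carrying ca. 1.7×10^6 LOX amelanotic melanoma cells. Drug given ip on days 1, 5 and 9, starting 24 h after implant, dosed by exact body weight; solutions or suspensions made fresh daily. %ILS is from the median day of death of dying mice versus controls, excluding 60-day survivors.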

Assay [2] can be described thus: Change in tumor cell population in ip implanted LOX amelanotic melanoma in mice after administration of compound at 106 mg/kg. The assay is classed as functional, Mus musculus. Particulars: route intraperitoneal. The procedure, abridged: (§2)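 Female CD2F1 mice were implanted ip with ascitic fluid holding ca. 1.7×10^6 LOX cells. Dosing was ip on days 1, 5 and 9, starting 24 h after implantation, by exact body weight, as a solution or suspension in saline plus Tween 80, freshly prepared daily. KE is the net log change in viable tumor cells from start to end of treatment. Bracketed KE assumes Poisson survival, with 60-day survivors tumor-free.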

Assay [3] in a line: Change in tumor cell population in ip implanted LOX amelanotic melanoma in mice after administration of compound at 53 mg/kg. The assay is classed as functional, Mus musculus. Particulars: route intraperitoneal. The method in brief:
as §2

Assay [4] can be described thus: Change in tumor cell population in ip implanted LOX amelanotic melanoma in mice after administration of compound at 212 mg/kg. Particulars: route intraperitoneal. The class given is functional, Mus musculus. The procedure, abridged:
as §2

The nature of assay [5]: Percent increase in life span of dying mice tested in vivo at 106 mg/kg against ip implanted LOX amelanotic melanoma in mice (60-day survivors). Particulars: Mus musculus, 1440 h, route intraperitoneal. The assay is classed as functional. The method in brief:
as §1

The nature of assay [6]: Change in tumor cell population in ip implanted LOX amelanotic melanoma in mice after administration of compound at 26.5 mg/kg. The assay is classed as functional, Mus musculus. Particulars: route intraperitoneal. The procedure, abridged: as §2
A short description of assay [7]: Percent increase in life span of dying mice tested in vivo at 26.5 mg/kg against ip implanted LOX amelanotic melanoma in mice (60-day survivors). Particulars: Mus musculus, 1440 h, route intraperitoneal. The class given is functional. The procedure, abridged: as §1
A short description of assay [8]: Percent increase in life span of dying mice tested in vivo at 212 mg/kg against ip implanted LOX amelanotic melanoma in mice (60-day survivors). Particulars: Mus musculus, 1440 h, route intraperitoneal. The class given is functional. The procedure, abridged:
as §1

The test system of assay [9] is A549. The assay can be described thus: Concentration required to inhibit tumor growth in A549, human lung carcinoma (NSCLC) cell line. The assay is classed as functional, cell-based. The procedure, abridged:
(§3)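 Cells grown in RPMI 1640 with 5% fetal calf serum, 5% NuSerum IV and 20 mM HEPES, seeded and allowed to adhere overnight. Compound dissolved in RPMI-1640 plus HEPES and tested over a 5 log range (10 concentrations) for 72 h. Read-out by sulforhodamine B assay. Median-effect dose derived by nonlinear regression of the concentration-effect curve.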

Assay [10] deals with HT-29. Nature of the assay: Concentration required to inhibit tumor growth in HT29, human colon adenocarcinoma cell line. The assay is classed as functional, cell-based. The procedure, abridged: as §3
Assay [11] can be described thus: Percent increase in life span of dying mice tested in vivo at 50 mg/kg against ip implanted LOX amelanotic melanoma in mice (60-day survivors). The assay is classed as functional. Particulars: Mus musculus, 1440 h, route intraperitoneal. The procedure, abridged: as §1
A short description of assay [12]: Change in tumor cell population in ip implanted LOX amelanotic melanoma in mice after administration of compound at 100 mg/kg. The class given is functional, Mus musculus. Particulars: route intraperitoneal. The method in brief:
as §2

The nature of assay [13]: Change in tumor cell population in ip implanted LOX amelanotic melanoma in mice after administration of compound at 50 mg/kg. The assay is classed as functional, Mus musculus. Particulars: route intraperitoneal. The procedure, abridged:
as §2

The subject of assay [14] is Mus musculus. The assay can be described thus: Change in tumor cell population in ip implanted LOX amelanotic melanoma in mice after administration of compound at 200 mg/kg; toxic. The class given is functional, organism-based. The arrangement: dose 200 mg/kg. The procedure, abridged:
as §2

Assay [15] can be described thus: Percent increase in life span of dying mice tested in vivo at 100 mg/kg against ip implanted LOX amelanotic melanoma in mice (60-day survivors). The assay is classed as functional. Particulars: Mus musculus, 1440 h, route intraperitoneal. The procedure, abridged: as §1
Assay [16] in a line: Percent increase in life span of dying mice tested in vivo at 200 mg/kg against ip implanted LOX amelanotic melanoma in mice (60-day survivors). The class given is functional. Particulars: Mus musculus, 1440 h, route intraperitoneal. The procedure, abridged: as §1
Assay [17] is described as follows: Concentration required to inhibit tumor growth in […], human breast adenocarcinoma cell line. The assay is classed as functional. The method in brief: as §3
For assay [18], the system named is P388. Nature of the assay: Change in tumor cell population in ip implanted P388 Leukemia in mice after administration of compound at 25 mg/kg. The class given is functional, Mus musculus. Particulars: route intraperitoneal. The procedure, abridged:
(§4)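 Female Portage-CD2F1 mice were inoculated ip with ascitic fluid holding ca. 5.2×10^6 P388 cells. Dosing was ip on days 1-5, starting 24 h after inoculation, by average body weight, as a solution or suspension in saline plus Tween 80. KE is the net log change in viable tumor cell population from start to end of the treatment period.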

The subject of assay [19] is P388. The assay can be described thus: Change in tumor cell population in ip implanted P388 Leukemia in mice after administration of compound at 50 mg/kg; toxic. The class given is functional, organism-based. The arrangement: dose 50 mg/kg. Particulars: Mus musculus. The procedure, abridged: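 P388 leukemia: ascitic fluid with ca. 5.2×10^6 cells inoculated ip into Portage-CD₂F₁ female mice. Drug given ip on days 1-5, starting 24 h after inoculation, dosed by average body weight. Vehicle was saline plus Tween 80, as a solution or suspension. KE = net log change in viable tumor cells from start to end of treatment.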

The test system of assay [20] is P388. Nature of the assay: Percent increase in life span of dying mice tested in vivo at 25 mg/kg against ip implanted P388 Leukemia in mice. The class given is functional. Particulars: Mus musculus, route intraperitoneal. The method in brief:
(§5)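 Portage-CD2F1 female mice inoculated ip with ascitic fluid carrying ca. 5.2×10^6 P388 leukemia cells. Drug given ip daily on days 1-5, starting 24 h after inoculation, dosed by average body weight. %ILS is from the median day of death of dying mice versus controls.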

Assay [21] concerns P388. The assay can be described thus: Percent increase in life span of dying mice tested in vivo at 50 mg/kg against ip implanted P388 Leukemia in mice. The assay is classed as functional. Particulars: Mus musculus, route intraperitoneal. The method in brief:
as §5

Assay [22] deals with P388. Nature of the assay: Change in tumor cell population in ip implanted P388 Leukemia in mice after administration of compound at 100 mg/kg; toxic. The class given is functional, organism-based. The arrangement: dose 100 mg/kg. Particulars: Mus musculus. The procedure, abridged:
as §4

For assay [23], the system named is P388. The assay can be described thus: Change in tumor cell population in ip implanted P388 Leukemia in mice after administration of compound at 12.5 mg/kg. The assay is classed as functional, Mus musculus. Particulars: route intraperitoneal. The procedure, abridged: as §4
The test system of assay [24] is P388. Nature of the assay: Percent increase in life span of dying mice tested in vivo at 100 mg/kg against ip implanted P388 Leukemia in mice. The assay is classed as functional. Particulars: Mus musculus, route intraperitoneal. The procedure, abridged:
as §5

Assay [25] can be described thus: Concentration required to inhibit tumor growth in PSN-1, human pancreatic carcinoma cell line. The assay is classed as functional. The method in brief: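 PSN-1 pancreatic carcinoma cells exposed to compound dissolved in RPMI-1640 plus HEPES at its maximum soluble concentration for 72 h. Read-out by sulforhodamine B colorimetric assay.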
Assay [26] relates to P388. Nature of the assay: Percent increase in life span of dying mice tested in vivo at 12.5 mg/kg against ip implanted P388 Leukemia in mice. The assay is classed as functional. Particulars: Mus musculus, route intraperitoneal. The procedure, abridged:
as §5

The subject of assay [27] is L1210 (Mus musculus). Nature of the assay: Concentration required to inhibit tumor growth in L1210, murine lymphocytic leukemia cell line.
In assay [28] the test system is LOX amelanotic melanoma (human). The assay can be described thus: Change in tumor cell population in ip implanted LOX amelanotic melanoma in mice after administration of compound at 25 mg/kg. Particulars: route intraperitoneal.
Assay [29] has the same test system. The assay can be described thus: Percent increase in life span of dying mice tested in vivo at 25 mg/kg against ip implanted LOX amelanotic melanoma in mice (60-day survivors). Particulars: Mus musculus, 1440 h.

For the compound `CNC(=O)OCc1nc(SC2CCCCO2)n(C)c1COC(=O)NC` (stereo not given), in assay [1], the ILS at 53 mg/kg was 15%. Moreover, the KE was determined as 1 in assay [2], 1 in assay [3], 1.3 in assay [4] and 1.2 in assay [6]. Further, the ILS at 106 mg/kg in assay [5] was found to be 15%. In addition, the ILS at 26.5 mg/kg in [7] was 11%. For the same compound, the ILS at 212 mg/kg in assay [8] is 8%.
A word on the IC50: it is the point on the concentration scale where inhibition reaches its midpoint. Low values mean inhibition by little substance, high ones a need for much substance. `CNC(=O)OCc1nc(SC)n(C)c1COC(=O)NC`: the concentration for half-maximal inhibition (IC50) in assay [9] was determined as 218 µM; in [10] (Homo sapiens, HT-29), 162 µM; in assay [10] (ht-29) it was 108 µM; in assay [17], 347 µM; in [25], 110 µM; in assay [27], 4.3 µM. The ILS at 50 mg/kg in [11] is 117%; in assay [21], 17%. The KE was -4 in [12]; -2.9 in assay [13]; “Toxic” in assay [14]; -4.1 in assay [18]; “Toxic” in assay [19]; “Toxic” in assay [22]. In addition, the KE in [23] is on record as -1.5; in assay [28] it was 0.3. The ILS at 100 mg/kg is 143% in assay [15] and -34% in assay [24]. Moreover, the ILS at 200 mg/kg in [16] is -24%. The values for the ILS at 25 mg/kg in assay [20] and in assay [29] were 96% and 34%, respectively. In assay [26], the ILS at 12.5 mg/kg came out at 59%.
